Results from PubChem BioAssay AID743257 (The Scripps Research Institute Molecular Screening Center, 2014).
Out of some 2,900 compounds screened, about 1,900 (66%) were called active.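 How the source made its calls: active means mean inhibition across replicates above the hit cutoff set in the primary screen (cut at about 8.5% in these data); inactive means the rest.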 So high a share suggests a set chosen from earlier hits. Not all results are given here.

Molecular target: Disintegrin and metalloproteinase domain-containing protein 17 (Homo sapiens) (UniProt P78536)
Assay: ADAM17 inhibitors, hit retest, confirmation, biochemical, QFRET peptide cleavage (AID 743257);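 further: 0% = DMSO wells and 100% = marimastat wells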
Conditions: recombinant ADAM17, EDANS/DABCYL QFRET peptide cleavage; at 6.95 µM; hits give high values
In short: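 Material: Human ADAM17 enzyme, FRET peptide cleavage | Buffer or medium: 50 mM HEPES pH 7.5, 0.01% Brij | Doses: 6.95 µM compound, single dose | Schedule: 30 min preincubation, 3 h reaction | Technique: Fluorescence at ex 359 nm, em 460 nm | Read-out: Percent inhibition | Benchmarks: DMSO wells and 1 µM marimastat wells as references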

Chain of Disintegrin and metalloproteinase domain-containing protein 17 (Homo sapiens) (P78536 215-824 limits assumed): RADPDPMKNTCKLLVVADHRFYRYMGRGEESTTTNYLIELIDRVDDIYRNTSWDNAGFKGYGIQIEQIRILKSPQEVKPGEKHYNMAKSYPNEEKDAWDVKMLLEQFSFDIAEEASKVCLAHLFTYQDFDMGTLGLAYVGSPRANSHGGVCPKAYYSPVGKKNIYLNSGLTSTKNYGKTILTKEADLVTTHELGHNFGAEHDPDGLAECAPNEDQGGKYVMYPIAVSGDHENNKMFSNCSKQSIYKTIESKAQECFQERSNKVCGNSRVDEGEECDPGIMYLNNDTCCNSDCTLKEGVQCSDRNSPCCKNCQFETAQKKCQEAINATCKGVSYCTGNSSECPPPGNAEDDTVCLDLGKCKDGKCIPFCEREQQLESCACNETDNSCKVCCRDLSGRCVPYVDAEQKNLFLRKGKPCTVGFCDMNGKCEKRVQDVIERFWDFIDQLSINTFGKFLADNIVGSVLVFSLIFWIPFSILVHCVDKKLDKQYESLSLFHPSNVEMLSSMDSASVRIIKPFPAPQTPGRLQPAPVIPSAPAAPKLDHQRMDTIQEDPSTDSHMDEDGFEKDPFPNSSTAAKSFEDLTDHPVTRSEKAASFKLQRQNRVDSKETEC

inhibition, inactive:
CCN1C(=O)C(CC(=O)Nc2cc(C)ccc2C)SC1=Nc1ccc(S(N)(=O)=O)cc1 (configuration not stated) 7.07%, NNC(=O)C1CCCn2c1nc1sc3c(c1c2=O)CCCC3 (configuration not stated) 1.06%, COc1cc(NC(=O)CCS(=O)(=O)c2ccc3c(c2)oc(=O)n3C)cc(OC)c1 6.47%, O=C(Cc1ncc(C(F)(F)F)cc1Cl)Nc1cccc(Br)c1 5.32%, Cc1ccccc1C(=O)Nc1ccccc1Sc1ccccc1 8.42%, COc1ccc(C(=O)Nc2ccc(C3(C#N)CCCC3)cc2)cc1OC -0.86%, CN(C(=O)c1cccc(NC(=O)Cc2cccc([N+](=O)[O-])c2)c1)C1CCCCC1 8.38%, COc1ccccc1C(=O)NCC(=O)OCC(=O)NNC(=O)c1ccc(Br)cc1 3.39%, CCOc1ccc(Nc2nc(Cc3nnc(SCC(=O)c4ccc(C)cc4)o3)cs2)cc1 8.23%, Cc1ccc(-c2n[nH]c(=S)n2/N=C/c2cc3c(cc2[N+](=O)[O-])OCO3)cc1 4.12%, CCn1c(Cc2cccs2)nnc1SCC(=O)c1ccc(C)cc1 2.25%, C=CCOc1ccccc1/C=N/NC(=O)Cc1ccccc1 2.48%, Cn1c(=O)c2c(nc(N/N=C/c3cccs3)n2Cc2ccc(Br)cc2)n(C)c1=O -12%, CS(=O)(=O)Nc1cccc(C2=NN(S(=O)(=O)c3ccccc3)C(c3cccs3)C2)c1 (configuration not stated) 6.85%, CCOC(=O)c1cccc(NC(=O)CN(C)S(=O)(=O)c2ccc(-c3cocn3)s2)c1 6.09%, CN(C)c1ccc(NC(=O)NC2CCCCN(Cc3ccc(Cl)cc3)C2=O)cc1 (configuration not stated) 3.4%, CCOc1ccccc1CNS(=O)(=O)c1cc(-c2cc(C)no2)ccc1C 3.8%, COc1ccc(CC(N)c2csc(NC(=O)NC(c3ccccc3)c3ccccc3)n2)cc1 (configuration not stated) 3.55%, COC(=O)N(C)C[C@@H]1OCc2cnnn2CCCC(=O)N([C@@H](C)CO)C[C@@H]1C 0.27%, COc1cccc(CNc2nc(C(F)(F)F)nc3ccccc23)c1 7.14%

inhibition, active:
COc1cccc(/C=N/NC(=O)c2cccc([N+](=O)[O-])c2)c1OS(=O)(=O)c1ccc(C)cc1 13.8%, C=CCC[C@@H](Cc1ccc(F)cc1)C(=O)O[C@H](CNC(=O)[C@H](CC=C)CC(=O)N(CCO)Cc1ccccc1)c1ccccc1 21.7%, CCc1cccc(NC(=O)COC(=O)C2CCN(c3ccc(C(F)(F)F)cn3)CC2)c1 16.5%, O=C(NCc1ccccc1)C1=C[C@@H](c2ccc(C(F)(F)F)cc2)C[C@@H](OCc2ccc(CO)cc2)O1 21.4%, COc1ccc(-c2cc(C3CCN(c4ncccc4[N+](=O)[O-])CC3)[nH]n2)cc1 13.2%, CCOc1ccc(-n2c(SCC(=O)Nc3cc(C)c(NC(=O)c4ccccc4)cc3OC)nnc2-c2cccs2)cc1 14.6%, COc1ccc(S(=O)(=O)Nc2ccc(O)c(Sc3nc4ccccc4s3)c2)cc1 10.7%, Clc1ccc(C(Cn2ccnc2)OCc2ccsc2Cl)c(Cl)c1 (configuration not stated) 9.7%, O=C(COC(=O)CCCSc1nc2ccccc2[nH]1)Nc1ccc(Oc2ccccc2)cc1 21.9%, O=C(CSc1nc(-c2ccccc2)cs1)Nc1cccc([N+](=O)[O-])c1 14.6%, O=C(COc1ccc(Cl)cc1)N1CCN(c2cccc(C(F)(F)F)c2)CC1 9.24%, Cc1ccc(Cn2nnc3c(=O)[nH]c(C4CCN(S(=O)(=O)/C=C/c5ccccc5)CC4)nc32)cc1 20.1%, COc1ccc(S(=O)(=O)N2CCN(C(C)C(=O)Nc3ccc(C(C)C)cc3)CC2)cc1 (configuration not stated) 10.8%, COc1ccc(Cl)cc1NC(=O)COC(=O)C(CC(C)C)N1C(=O)C2CC=CCC2C1=O (configuration not stated) 9.46%, COc1ccc(S(=O)(=O)N2CCCCC2)cc1Br 10.9%, O=C(Nn1c(SCc2ccc([N+](=O)[O-])cc2)nc2ccccc2c1=O)c1ccc(F)cc1 16.4%, CC1(Cc2cccc(C#N)c2)C(=O)Nc2ccc(-c3cccc(C(F)(F)F)c3)cc21 (configuration not stated) 16.4%, Cn1nc(C(F)(F)F)c2cc(NC(=O)OCC(C)(C)C)sc21 10.8%, Cc1ccc(OCc2nnc(SC/C=C/c3ccccc3)n2Cc2ccco2)cc1 12.5%, Cc1ccc(C)c(NC(=S)NNC(=S)Nc2ccc(C(C)C)cc2)c1 17.9%, C=CC(COCc1ccccc1)N(CC(=O)OC)S(=O)(=O)c1cc(Br)ccc1OC (configuration not stated) 10.1%, C=CCC[C@@H](Cc1ccc(F)cc1)C(=O)OC[C@H](Cc1c[nH]c2ccccc12)NC(=O)[C@@H](CC=C)CC(=O)N(CCO)Cc1ccccc1 16.9%, CC1(C)C=Cc2c(ccc3c2OC[C@@H](c2ccc(O)cc2O)C3)O1 12.3%, COC(C(=O)Nc1ccc(S(=O)(=O)Nc2ccc(C)c(C)c2)cc1)c1ccccc1 (configuration not stated) 13.7%, Cc1cc(NC(=O)CN2C(=O)NC(CC(C)C)C2=O)no1 (configuration not stated) 15.1%, C=C(C)COc1ccc(-c2n[nH]c(C)c2-c2ccccc2)c(O)c1 20.8%, O=C(CC1SC(=Nc2ccccc2)N(Cc2ccccn2)C1=O)Nc1cccc(Cl)c1 (configuration not stated) 18.4%, N#C/C(=C/c1ccc(N2CCCCC2)o1)C(=O)NCCc1c[nH]c2ccccc12 10.2%, CC(C)(C)OC(=O)N1CCC(NC(=O)c2[nH]cnc2C(=O)N[C@@H](Cc2ccccc2)C(=O)OCc2ccccc2)CC1 22.4%, COc1ccc(-c2ccc(CN3C(CC(C)C)C(=O)N(Cc4cn(CC5CCCCC5)nn4)CCS3(=O)=O)cc2)cc1 (configuration not stated) 13.1%, O=C(CSc1nc(Nc2ccccc2)nc(N2CCOCC2)n1)Nc1cc(Cl)ccc1O 18.7%, Cc1ccc(-c2nnc(SCC(=O)Nc3ccc(Oc4ccccc4)cc3)n2Cc2ccco2)cc1 18.5%, CN(C)S(=O)(=O)c1cccc(NC(=O)COC(=O)C2(c3ccccc3F)CCCC2)c1 14.1%, COc1cccc(NC(=O)C2C(c3ccccc3)C2(Cl)Cl)c1 (configuration not stated) 19.5%, FC(F)(F)Oc1ccccc1C(c1nnnn1C1CCCCC1)N1CCN(C/C=C/c2ccccc2)CC1 (configuration not stated) 10.2%, CCCCCC(=O)N1C[C@H](O)[C@@H](n2cc(COC(=O)c3ccccc3)nn2)C[C@@H]1c1ccc(C)cc1 13.5%, CCCN(CC(=O)NC(=O)NC1CCCCC1)CC(=O)Nc1cc(Cl)ccc1Cl 17.5%, O=C1NC(=O)C(c2ccc(Cl)cc2)N1 (configuration not stated) 13.7%, CC(C)Oc1cc(F)ccc1-c1cc(C(=O)Nc2cccc(Cl)c2)[nH]n1 14.6%, COc1ccc(C(=O)NN2C(=O)C3C(c4ccccc4)C=CC(c4ccccc4)C3C2=O)cc1 (configuration not stated) 14%, NS(=O)(=O)c1ccc(NC(=O)COC(=O)C2(c3ccc(F)cc3)CCCC2)cc1 14.4%, O=C(c1ccccc1)N1CCN(c2ccc([N+](=O)[O-])c(NCc3ccco3)c2)CC1 9.37%
